Series [1] can be described thus: Solubility of the compound in FaSSIF. The series is classed as physicochemical.
Series [2] can be described thus: Permeability of the compound at pH 5 by PAMPA. Particulars: read-out: permeability. The series is classed as ADME. The method in brief:
(§1)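 Compound was incubated for 4 h between a donor compartment (System Solution, pH 5.0 or 7.4) and an acceptor sink buffer. The distribution was read by UV absorption, and effective permeability coefficients were calculated by a published method.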

A short description of series [3]: Permeability of the compound at pH 7.4 by PAMPA. It counts as ADME. The note with it: read-out: permeability. The method in brief: as §1
Series [4] is described as follows: Oral bioavailability in rat at 10 mg/kg. It counts as ADME, organism-based. The note with it: in vivo. The method in brief: (§2)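 Fasted male rats (n = 3) were given 1 mg/kg iv in 5% glucose/0.1 M HCl = 9/1, or 10 mg/kg po as a suspension in 0.5% methyl cellulose. Jugular vein blood was drawn into heparinized syringes at iv pre-dose, 5, 15, 30 min, 1, 2, 4, 6 and 24 h, or at po 15 and 30 min, 1, 2, 4, 6 and 24 h. Plasma was analysed for parent compound. BA = (AUCpo/Dpo)/(AUCiv/Div) × 100.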

A short description of series [5]: AUC in rat at 10 mg/kg, po. Particulars: plasma. The series is classed as ADME, organism-based. Details: dose 10 mg/kg, route oral. The essentials:
as §2

Series [6] is described as follows: Cmax in rat at 10 mg/kg, po. The series is classed as ADME, organism-based. Details: dose 10 mg/kg, route oral. The note with it: in vivo. The method in brief:
as §2

Series [7] in a line: AUC in rat at 1 mg/kg, iv. The series is classed as ADME, organism-based. Details: dose 1 mg/kg, route intravenous. The note with it: plasma. The method in brief:
as §2

A short description of series [8]: Volume of distribution at steady state in rat at 1 mg/kg, iv. Particulars: in vivo, read-out: Vdss. More on the design: dose 1 mg/kg, route intravenous. It counts as ADME, organism-based. The method in brief:
as §2

Values after ≈ are worked out from the molar mass of the structure shown. Some results are limits rather than exact numbers.

The source of these data is ChEMBL document CHEMBL2385013, “7-Phenyl-imidazoquinolin-4(5H)-one derivatives as selective and orally available mPGES-1 inhibitors” (Bioorg Med Chem, 2013).

In series [1], `O=c1[nH]c2cc(-c3cccc(Cl)c3)ccc2c2nc(-c3c(F)cccc3Cl)[nH]c12` returned a solubility of 0.5 µg/mL (≈ 1.18 µM). The Papp in series [2] is 29 ×10⁻⁶ cm/s; in series [3], over 30 ×10⁻⁶ cm/s.

With `O=c1[nH]c2cc(Br)ccc2c2[nH]c(-c3ccccc3Cl)nc12`, the concentration in solution in series [1] (solubility) was 0.9 µg/mL (≈ 2.4 µM). In addition, the Papp in series [2] was over 30 ×10⁻⁶ cm/s; in series [3], 26 ×10⁻⁶ cm/s.

As to `O=c1[nH]c2cc(-c3ccccc3)ccc2c2nc(-c3ccccc3Cl)[nH]c12`, the solubility in series [1] is 1 µg/mL (≈ 2.69 µM). For the same compound, the Papp in series [2] and in series [3] was over 30 ×10⁻⁶ cm/s each time.

With `O=c1[nH]c2cc(-c3ccccc3)ccc2c2nc(-c3c(F)cccc3Cl)[nH]c12`, the bioavailability in series [4] turned out to be 19%. The exposure (AUC) in series [5] was determined as 1400 ng·h/mL; in series [7], 728 ng·h/mL. For the same compound, the Cmax in series [6] was 472 ng/mL. The Vd in series [8] was 1.4 L/kg. Further, the solubility in series [1] is 1 µg/mL (≈ 2.57 µM). Besides, the Papp in series [2] was 30 ×10⁻⁶ cm/s; in series [3] it was over 30 ×10⁻⁶ cm/s.

As a reminder, the solubility is the dissolved amount per volume that the medium holds. The low end stands for a poorly soluble substance, the high end for a readily soluble substance. A word on the bioavailability: it is dose-corrected exposure relative to a reference, in per cent. Read a high bioavailability as much systemic uptake. What is called AUC is the area under the concentration-time curve, a measure of exposure. Higher therefore signals high exposure. Usually Cmax stands for the peak of the concentration-time curve.
